From ChEMBL document CHEMBL1137728, “Synthesis of novel thiazolone-based compounds containing pyrazoline moiety and evaluation of their anticancer activity” (2009)

How the values were obtained:
Assay type in all cases: functional
CCRF-CEM [1] = assay: Anticancer activity against human CCRF-CEM cells assessed as cell growth at 10 uM after 48 hrs by SRB assay; settings: read-out: Activity
In short: (§1)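 US NCI one-dose screen across about 60 human tumour cell lines. A single concentration of 10^-5 M was applied with 48 h continuous exposure. The end point was sulforhodamine B protein staining, read spectrophotometrically. Results are given as percent growth of treated cells relative to untreated controls.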

[2] = Anticancer activity against human NCI60 cells assessed as cell growth at 10 uM after 48 hrs by SRB assay; settings: NCI60, 48 h, read-out: Activity; in short: as §1
NCI/ADR-RES = assay: Growth inhibition of human NCI/ADR-RES cells after 48 hrs by SRB assay
In short: (§2)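 NCI five-dose screen across about 60 human tumour cell lines, at 10-fold dilutions from 10^-4 to 10^-8 M with 48 h continuous exposure, read by SRB. Percent growth used time-zero, untreated control and treated absorbances. GI50 was the concentration giving 50% lower net protein increase than controls. Values beyond the tested range were reported as more or less than the maximum or minimum concentration.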

KM12 = assay: Growth inhibition of human KM12 cells after 48 hrs by SRB assay; settings: KM12, 48 h; for TGI: read-out: pTGI (converted); in short: as §2
HOP-62 = assay: Growth inhibition of human HOP62 cells after 48 hrs by SRB assay; settings: HOP-62, 48 h; for TGI: read-out: pTGI (converted); in short: as §2
CCRF-CEM [3] = assay: Growth inhibition of human CCRF-CEM cells after 48 hrs by SRB assay; settings: for TGI: read-out: pTGI (converted); in short: as §2
HCT-15 = assay: Growth inhibition of human HCT15 cells after 48 hrs by SRB assay; settings: HCT-15, 48 h; for TGI: read-out: pTGI (converted); in short: as §2
SN12C = assay: Growth inhibition of human SN12C cells after 48 hrs by SRB assay; settings: for TGI: read-out: pTGI (converted); in short: as §2
[4] = Growth inhibition of human […] cells after 48 hrs by SRB assay; settings: for TGI: read-out: pTGI (converted); in short: as §2
786-0 = assay: Growth inhibition of human 786-0 cells after 48 hrs by SRB assay; settings: 786-0, 48 h; in short: as §2
IGROV-1 = assay: Growth inhibition of human IGROV1 cells after 48 hrs by SRB assay; settings: IGROV-1, 48 h; for TGI: read-out: pTGI (converted); in short: as §2
HOP-92 = assay: Growth inhibition of human HOP92 cells after 48 hrs by SRB assay; settings: HOP-92, 48 h; in short: as §2
U-251 = assay: Growth inhibition of human U251 cells after 48 hrs by SRB assay; settings: U-251, 48 h; for TGI: read-out: pTGI (converted); in short: as §2
UACC-62 = assay: Growth inhibition of human UACC62 cells after 48 hrs by SRB assay; settings: UACC-62, 48 h; for TGI: read-out: pTGI (converted); in short: as §2
MOLT-4 [5] = assay: Anticancer activity against human MOLT4 cells assessed as cell growth at 10 uM after 48 hrs by SRB assay; settings: MOLT-4, 48 h, read-out: Activity; in short: as §1
LOX IMVI = assay: Growth inhibition of human LOXIMVI cells after 48 hrs by SRB assay; settings: for TGI: read-out: pTGI (converted); in short: as §2
SK-MEL-28 = assay: Growth inhibition of human SK-MEL-28 cells after 48 hrs by SRB assay; settings: SK-MEL-28, 48 h; in short: as §2
HT-29 = assay: Growth inhibition of human HT-29 cells after 48 hrs by SRB assay; settings: HT-29, 48 h; in short: as §2
SK-MEL-5 [6] = assay: Growth inhibition of human SK-MEL-5 cells after 48 hrs by SRB assay; settings: SK-MEL-5, 48 h; for TGI: read-out: pTGI (converted); in short: as §2
SNB-75 = assay: Growth inhibition of human SNB75 cells after 48 hrs by SRB assay; settings: SNB-75, 48 h; for TGI: read-out: pTGI (converted); in short: as §2
SK-MEL-5 [7] = assay: Anticancer activity against human SK-MEL-5 cells assessed as cell growth at 10 uM after 48 hrs by SRB assay; settings: SK-MEL-5, 48 h, read-out: Activity; in short: as §1
HL-60(TB) [8] = assay: Growth inhibition of human HL-60(TB) cells after 48 hrs by SRB assay; settings: HL-60, 48 h
In short: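 Five-dose NCI-60 assay at 10-fold dilutions, 10^-4 to 10^-8 M, 48 h continuous exposure; SRB protein staining. Absorbance at time zero, untreated control and each concentration gives percent growth. GI50 is the concentration giving 50% lower net protein increase than controls. Values beyond the range tested are reported as above or below the extreme concentration.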

SF-268 = assay: Growth inhibition of human SF268 cells after 48 hrs by SRB assay; settings: SF-268, 48 h; in short: as §2
ACHN = assay: Growth inhibition of human ACHN cells after 48 hrs by SRB assay; in short: as §2
MDA-MB-231 = assay: Growth inhibition of human MDA-MB-231 cells after 48 hrs by SRB assay; settings: MDA-MB-231, 48 h; in short: as §2
MCF7 = assay: Growth inhibition of human MCF7 cells after 48 hrs by SRB assay; settings: MCF7, 48 h; in short: as §2
MDA-MB-435 = assay: Growth inhibition of human MDA-MB-435 cells after 48 hrs by SRB assay; settings: MDA-MB-435, 48 h; in short: as §2
T47D = assay: Growth inhibition of human T47D cells after 48 hrs by SRB assay; in short: as §2
[9] = Growth inhibition of human Hs 578T cells after 48 hrs by SRB assay; in short: as §2
OVCAR-3 = assay: Growth inhibition of human OVCAR-3 cells after 48 hrs by SRB assay; settings: OVCAR-3, 48 h; in short: as §2
DU-145 [10] = assay: Growth inhibition of human DU145 cells after 48 hrs by SRB assay; settings: DU-145, 48 h; in short: as §2
NCI-H460 = assay: Growth inhibition of human NCI-H460 cells after 48 hrs by SRB assay; settings: NCI-H460, 48 h, read-out: pTGI (converted); in short: as §2
UO-31 = assay: Growth inhibition of human UO31 cells after 48 hrs by SRB assay; settings: UO-31, 48 h; in short: as §2
CAKI-1 = assay: Growth inhibition of human Caki1 cells after 48 hrs by SRB assay; settings: CAKI-1, 48 h; in short: as §2
Malme-3M = assay: Growth inhibition of human MALME-3M cells after 48 hrs by SRB assay; in short: as §2
TK-10 = assay: Growth inhibition of human TK10 cells after 48 hrs by SRB assay; settings: TK-10, 48 h; in short: as §2
HCT-116 = assay: Growth inhibition of human HCT116 cells after 48 hrs by SRB assay; settings: HCT-116, 48 h; in short: as §2
MOLT-4 [11] = assay: Growth inhibition of human MOLT4 cells after 48 hrs by SRB assay; settings: MOLT-4, 48 h; in short: as §2
SNB-19 = assay: Growth inhibition of human SNB19 cells after 48 hrs by SRB assay; settings: SNB-19, 48 h; in short: as §2
DU-145 [12] = assay: Anticancer activity against human DU145 cells assessed as cell growth at 10 uM after 48 hrs by SRB assay; settings: DU-145, 48 h, read-out: Activity; in short: as §1
SR = assay: Anticancer activity against human SR cells assessed as cell growth at 10 uM after 48 hrs by SRB assay; settings: read-out: Activity; in short: as §1
HL-60(TB) [13] = assay: Anticancer activity against human HL-60(TB) cells assessed as cell growth at 10 uM after 48 hrs by SRB assay; settings: HL-60, 48 h, read-out: Activity
In short: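 Single-dose NCI-60 screen: 10^-5 M added to culture, 48 h incubation; endpoint by sulforhodamine B protein staining read spectrophotometrically; reported as percent growth of treated cells versus untreated control cells.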

## O=C1N=C(N2N=C(c3ccccc3)CC2c2ccccc2O)S/C1=C\c1ccc(Cl)cc1 (configuration not stated)
CCRF-CEM [1]
  growth at 10 µM: -25%
[2]
  growth at 10 µM: 98.3%

## O=C1N=C(N2N=C(c3ccccc3)CC2c2ccccc2O)/C(=C/c2ccccc2)S1 (configuration not stated)
NCI/ADR-RES
  GI50: 1.82 µM
KM12
  GI50: 1.62 µM
  TGI: 4.47 µM
HOP-62
  GI50: 1.62 µM
  TGI: 3.47 µM
CCRF-CEM [3]
  GI50: 1.91 µM
  TGI: 4.57 µM
HCT-15
  GI50: 1.51 µM
  TGI: 2.95 µM
SN12C
  GI50: 1.7 µM
  TGI: 3.09 µM
[4]
  GI50: 1.55 µM
  TGI: 3.24 µM
786-0
  GI50: 1.82 µM
786-0; read-out: pTGI (converted)
  TGI: 3.89 µM
IGROV-1
  GI50: 2 µM
  TGI: 4.47 µM
HOP-92
  GI50: 1.55 µM
HOP-92; read-out: pTGI (converted)
  TGI: 4.47 µM
U-251
  GI50: 1.55 µM
  TGI: 2.88 µM
UACC-62
  GI50: 1.62 µM
  TGI: 2.95 µM

## O=C1CSC(N2N=C(c3ccccc3)CC2c2ccccc2O)=N1 (configuration not stated)
MOLT-4 [5]
  growth at 10 µM: -61.5%
[2]
  growth at 10 µM: 101%

## O=C1N=C(N2N=C(c3ccccc3)CC2c2ccccc2O)CS1 (configuration not stated)
CCRF-CEM [1]
  growth at 10 µM: -5.39%
[2]
  growth at 10 µM: 83.6%

## O=C1N=C(N2N=C(c3ccccc3)CC2c2ccccc2O)/C(=C/c2ccc(Cl)cc2)S1 (configuration not stated)
LOX IMVI
  GI50: 1.86 µM
  TGI: 3.55 µM

## O=C1N=C(N2N=C(c3ccccc3)CC2c2ccccc2O)/C(=C/c2ccc(O)cc2)S1 (configuration not stated)
SK-MEL-28
  GI50: 1.78 µM
HT-29
  GI50: 1.91 µM
SK-MEL-5 [6]
  GI50: 1.7 µM
  TGI: 3.31 µM
SNB-75
  GI50: 1.95 µM
  TGI: 5.25 µM
[4]
  GI50: 1.86 µM
  TGI: 4.47 µM
SK-MEL-5 [7]
  growth at 10 µM: -96.3%
UACC-62
  GI50: 1.7 µM
  TGI: 3.31 µM
HL-60(TB) [8]
  GI50: 1.66 µM
HL-60(TB) [8]; read-out: pTGI (converted)
  TGI: 4.9 µM
[2]
  growth at 10 µM: 1.13%

## COc1cc(/C=C2/SC(N3N=C(c4ccccc4)CC3c3ccccc3O)=NC2=O)cc(OC)c1O (configuration not stated)
LOX IMVI
  GI50: 1.55 µM
  TGI: 2.95 µM
SF-268
  GI50: 1.86 µM
SF-268; read-out: pTGI (converted)
  TGI: 4.47 µM
KM12
  GI50: 1.82 µM
  TGI: 3.63 µM
ACHN
  GI50: 1.17 µM
ACHN; read-out: pTGI (converted)
  TGI: 10.2 µM
HOP-62
  GI50: 0.759 µM
  TGI: 15.5 µM
CCRF-CEM [3]
  GI50: 2 µM
  TGI: 5.62 µM
MDA-MB-231
  GI50: 1.45 µM
MDA-MB-231; read-out: pTGI (converted)
  TGI: 3.02 µM
HCT-15
  GI50: 1.23 µM
  TGI: 2.69 µM
MCF7
  GI50: 1.95 µM
MCF7; read-out: pTGI (converted)
  TGI: 4.9 µM
SN12C
  GI50: 1.58 µM
  TGI: 4.9 µM
HT-29
  GI50: 0.427 µM
HT-29; read-out: pTGI (converted)
  TGI: 2.82 µM
MDA-MB-435
  GI50: 1.82 µM
MDA-MB-435; read-out: pTGI (converted)
  TGI: 3.63 µM
T47D
  GI50: 1.78 µM
T47D; read-out: pTGI (converted)
  TGI: 3.98 µM
SK-MEL-5 [6]
  GI50: 1.91 µM
  TGI: 10.5 µM
SNB-75
  GI50: 1.74 µM
  TGI: 4.27 µM
[4]
  GI50: 1.7 µM
  TGI: 6.92 µM
[9]
  GI50: 1.38 µM
[9]; read-out: pTGI (converted)
  TGI: 3.72 µM
OVCAR-3
  GI50: 1.41 µM
OVCAR-3; read-out: pTGI (converted)
  TGI: 2.82 µM
DU-145 [10]
  GI50: 1.55 µM
DU-145 [10]; read-out: pTGI (converted)
  TGI: 3.09 µM
NCI-H460
  TGI: 3.31 µM
IGROV-1
  GI50: 1.58 µM
  TGI: 2.88 µM
UO-31
  GI50: 1.91 µM
UO-31; read-out: pTGI (converted)
  TGI: 4.27 µM
CAKI-1
  GI50: 1.02 µM
CAKI-1; read-out: pTGI (converted)
  TGI: 3.24 µM
Malme-3M
  GI50: 2 µM
Malme-3M; read-out: pTGI (converted)
  TGI: 4.9 µM
TK-10
  GI50: 1.78 µM
TK-10; read-out: pTGI (converted)
  TGI: 3.98 µM
U-251
  GI50: 1.51 µM
  TGI: 2.82 µM
HCT-116
  GI50: 1.55 µM
HCT-116; read-out: pTGI (converted)
  TGI: 2.95 µM
MOLT-4 [11]
  GI50: 1.7 µM
[2]
  growth at 10 µM: 42.6%
SNB-19
  GI50: 1.78 µM
SNB-19; read-out: pTGI (converted)
  TGI: 3.72 µM
DU-145 [12]
  growth at 10 µM: -57%

## O=C1N=C(N2N=C(c3ccccc3)CC2c2ccccc2O)S/C1=C\c1ccccc1Cl (configuration not stated)
SR
  growth at 10 µM: 45.6%
[2]
  growth at 10 µM: 102%

## O=C1N=C(N2N=C(c3ccccc3)CC2c2ccccc2O)S/C1=C\c1cccc(Br)c1 (configuration not stated)
HL-60(TB) [13]
  growth at 10 µM: -54%
[2]
  growth at 10 µM: 88.6%
